Several values for one entry are separate records, joined by “and”; a condition that tells them apart may be missing. Equal entries are not always repeated. Activity calls are given as the source filed them.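 Rule for the calls: active = compounds lowering reporter light with a fitted AC50 at or below twice their top valid dose; inconclusive = flat partial inhibition or an unreliable curve fit; inactive = the rest.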
Tested on: SK-MEL-5 TRPM1 promoter luciferase reporter, 24 h
Assay: decrease of TRPM1 reporter luminescence in SK-MEL-5 – cell-based, dry powder samples, set 4, MITF inhibitor project, dose response (AID 624316)
In short: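 incubation = compound added 24 h post-plating, 24 h exposure at 37 °C | test system = SK-MEL-5 melanoma line stably carrying TRPM1 promoter–luciferase reporter | medium = phenol-red-free DMEM, 10% FBS | dosing = compounds pinned into wells as DMSO solutions | technique = luciferase luminescence with SteadyGlo, 5 min room temperature | benchmarks = parthenolide as positive control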

| Compound | AC50 |
| --- | --- |
| O=C1C(Nc2ccccc2)=C(NS(=O)(=O)c2ccccc2[N+](=O)[O-])C(=O)c2ccccc21 | 29 µM |
| CCN1CCN(C2=C(NS(=O)(=O)c3cccs3)C(=O)c3ccccc3C2=O)CC1 | 1.73 µM |
| O=C(NC1=C(c2ccc(OC(F)(F)F)cc2)C(=O)c2ccccc2C1=O)c1ccco1 | 21 µM |
| O=C1C(NS(=O)(=O)c2ccc(Br)cc2)=C(c2ccccc2)C(=O)c2ccccc21 | 24 µM |
| COc1ccc(C(=O)NC2=C(c3ccc(OC(F)(F)F)cc3)C(=O)c3ccccc3C2=O)cc1 | 35.5 µM |
| O=C1C(NS(=O)(=O)c2ccc(Br)s2)=C(N2CCSCC2)C(=O)c2ccccc21 | 20.5 µM |
| COc1ccc(C(=O)NC2=C(c3ccc(OC)cc3)C(=O)c3ccccc3C2=O)cc1 | 8.59 µM |
| CC1CCN(CC(CS(=O)(=O)c2ccc([N+](=O)[O-])cc2)N2CCC(C)CC2)CC1 (stereo not drawn) | 4.72 µM |
| C=CCNC1=C(Cl)C(=O)c2ccccc2C1=O | 1.67 µM and 2.18 µM |
| C[C@@H](NC1=C(Nc2ccccc2)C(=O)c2ccccc2C1=O)c1ccccc1 | 9.76 µM |
| O=C(NC1=C(N2CCCCC2)C(=O)c2ccccc2C1=O)c1ccc(Br)cc1 | 36.2 µM |
| C=C1C(=O)OC2C1CC/C(C)=C\CCC1(C)OC21 (stereo not drawn) | 4.91 µM |
| O=C1C(NS(=O)(=O)c2ccc(Br)cc2)=C(N2CCCCC2)C(=O)c2ccccc21 | 14.2 µM |
| CC(=O)N(C)C1=C(N2CCN(C)CC2)C(=O)c2ccccc2C1=O | 0.372 µM |
| C=CCNC1=C(NCCCN(CC)CC)C(=O)c2ccccc2C1=O | 3.12 µM |
| Cc1ccc(C(=O)NC2=C(c3ccc(OC(F)(F)F)cc3)C(=O)c3ccccc3C2=O)o1 | 15.4 µM |
| CC(=O)N(C)C1=C(N2CCCCC2)C(=O)c2ccccc2C1=O | 0.7 µM |
| COc1ccc(C2=C(NC(=O)c3cccc(OC)c3)C(=O)c3ccccc3C2=O)cc1 | 11.4 µM |
| C=CCNC1=C(NCCCN2CCOCC2)C(=O)c2ccccc2C1=O | 7.39 µM |
| O=C1C(NS(=O)(=O)c2ccc(Br)cc2)=C(N2CCOCC2)C(=O)c2ccccc21 | 6.87 µM |
| CCN1CCN(C2=C(N(C)C(C)=O)C(=O)c3ccccc3C2=O)CC1 | 0.367 µM |
| O=C(NC1=C(N2CCCCC2)C(=O)c2ccccc2C1=O)c1ccccc1 | 25.6 µM |
| C=CCNC1=C(Nc2ccccc2)C(=O)c2ccccc2C1=O | 12.4 µM |
| C=CCNC1=C(NS(=O)(=O)c2cccs2)C(=O)c2ccccc2C1=O | 12 µM |
| NC1=C(c2ccc(OC(F)(F)F)cc2)C(=O)c2ccccc2C1=O | 16.3 µM |
| C=CCNC1=C(NCCN(CC)CC)C(=O)c2ccccc2C1=O | 1.75 µM |

| Compound | AC50 |
| --- | --- |
| CN1CCN(C2=C(NS(=O)(=O)c3ccc(Br)s3)C(=O)c3ccccc3C2=O)CC1 | 2.57 µM |
| CCN(CC)CCCNC1=C(Nc2ccccc2)C(=O)c2ccccc2C1=O | 2.38 µM |
| O=C1C(NCCCN2CCOCC2)=C(Nc2ccccc2)C(=O)c2ccccc21 | 4.03 µM |
| COc1ccc(C2=C(NC(=O)c3ccc4ccccc4c3)C(=O)c3ccccc3C2=O)cc1 | > 70 µM (inactive) |
| O=C1C(NS(=O)(=O)c2ccc(Br)cc2)=C(N2CCN(c3ccccc3)CC2)C(=O)c2ccccc21 | 17.1 µM |
| Cc1nc2ccccc2n1/N=C/c1ccc([N+](=O)[O-])s1 | 1.86 µM |
| O=C1C(NS(=O)(=O)c2ccc(Br)s2)=C(N2CCOCC2)C(=O)c2ccccc21 | 19.9 µM |
| O=C(NC1=C(c2ccccc2)C(=O)c2ccccc2C1=O)c1ccccc1 | 6.77 µM |
| CC(=O)N(C)C1=C(N2CCOCC2)C(=O)c2ccccc2C1=O | 1.89 µM |
| O=C(CNc1cccc2ccccc12)N/N=C/c1ccc([N+](=O)[O-])o1 | 1.67 µM |
| C=CCNC1=C(NS(=O)(=O)c2ccc(Br)cc2)C(=O)c2ccccc2C1=O | 7.27 µM |
| CN1CCN(C2=C(NS(=O)(=O)c3ccccc3)C(=O)c3ccccc3C2=O)CC1 | 0.614 µM |
| COc1ccc(C2=C(NC(C)=O)C(=O)c3ccccc3C2=O)cc1 | 5.44 µM |
| CC(=O)NC1=C(c2ccc(Oc3ccccc3)cc2)C(=O)c2ccccc2C1=O | 14.8 µM |
| NC1=C(NC(=O)c2ccccc2)C(=O)c2ccccc2C1=O | 4.37 µM |
| O=C1C(NS(=O)(=O)c2cccs2)=C(N2CCOCC2)C(=O)c2ccccc21 | 9.86 µM |
| COC1=C(NS(=O)(=O)c2ccccc2)C(=O)c2ccccc2C1=O | 6.65 µM |
| C=CCNC1=C(NC(=O)c2ccccc2)C(=O)c2ccccc2C1=O | 11.7 µM |
| NC1=CC(=O)c2ccccc2C1=O | 1.41 µM |
| CCN1CCN(C2=C(Nc3ccccc3)C(=O)c3ccccc3C2=O)CC1 | 0.689 µM |
| CCN1CCN(C2=C(NC(=O)c3ccc(Br)cc3)C(=O)c3ccccc3C2=O)CC1 | 0.566 µM |
| O=C(NC1=C(N2CCSCC2)C(=O)c2ccccc2C1=O)c1ccc(Br)cc1 | 8.75 µM |
| O=C(NC1=C(Cl)C(=O)c2ccccc2C1=O)c1ccccc1 | 0.854 µM |
| O=C1C(NS(=O)(=O)c2ccc(Br)cc2)=C(N2CCSCC2)C(=O)c2ccccc21 | 9.91 µM |
| O=C1C(NS(=O)(=O)c2ccccc2)=C(N2CCCCC2)C(=O)c2ccccc21 | 28.3 µM |
| C=CCNC1=C(N2CCOCC2)C(=O)c2ccccc2C1=O | 1.54 µM |

| Compound | AC50 |
| --- | --- |
| CN1CCN(C2=C(Nc3ccccc3)C(=O)c3ccccc3C2=O)CC1 | 4.78 µM |
| O=C1C(NS(=O)(=O)c2ccc(Br)s2)=C(N2CCCCC2)C(=O)c2ccccc21 | 19.3 µM |
| CN1CCN(C2=C(NS(=O)(=O)c3cccs3)C(=O)c3ccccc3C2=O)CC1 | 2.06 µM |
| O=C(NC1=C(c2ccc(OC(F)(F)F)cc2)C(=O)c2ccccc2C1=O)c1ccccc1 | 32 µM |
| COc1cccc(C2=C(NC(=O)c3ccccc3)C(=O)c3ccccc3C2=O)c1 | 13.9 µM |
| O=C1C(Nc2ccccc2)=C(N2CCOCC2)C(=O)c2ccccc21 | 5.81 µM and 4.63 µM |
| CCN1c2ccccc2NC2N=C(OC)C(c3ccccc3)C21 (stereo not drawn) | 2.5 µM |
| CCN(CC)CCNC1=C(Nc2ccccc2)C(=O)c2ccccc2C1=O | 1.66 µM |
| CCN1CCN(C2=C(NS(=O)(=O)c3ccc(Br)cc3)C(=O)c3ccccc3C2=O)CC1 | 4.06 µM |
| Cc1ccc(C(=O)NC2=C(c3ccccc3)C(=O)c3ccccc3C2=O)o1 | 4.8 µM |
| CN1CCN(C2=C(NC(=O)c3ccccc3)C(=O)c3ccccc3C2=O)CC1 | 0.508 µM |
| C=CCNC1=C(N2CCN(C)CC2)C(=O)c2ccccc2C1=O | 3.74 µM |
| COc1ccc(S(=O)(=O)N(C(C)=O)c2ccc(OC(C)=O)c3ccccc23)cc1[N+](=O)[O-] | 6.67 µM |
| CC(=O)NC1=C(c2ccc(Cl)cc2)C(=O)c2ccccc2C1=O | 5.17 µM |
| C=CCNC1=C(N(C)C(C)=O)C(=O)c2ccccc2C1=O | 0.107 µM |
| CCN1CCN(C2=C(NS(=O)(=O)c3ccc(Br)s3)C(=O)c3ccccc3C2=O)CC1 | 4.1 µM |
| O=C1C(NS(=O)(=O)c2ccc(Br)cc2)=C(c2ccc(OC(F)(F)F)cc2)C(=O)c2ccccc21 | 12 µM |
| O=C(NC1=C(c2ccc(Oc3ccccc3)cc2)C(=O)c2ccccc2C1=O)c1ccccc1 | > 70 µM (inactive) |
| O=C(NC1=C(N2CCOCC2)C(=O)c2ccccc2C1=O)c1ccc(Br)cc1 | 11.3 µM |
| C=CCNC1=C(N2CCSCC2)C(=O)c2ccccc2C1=O | 2.81 µM |
| O=C(NC1=C(c2ccc(OC(F)(F)F)cc2)C(=O)c2ccccc2C1=O)c1ccccc1F | 17.1 µM |
| COc1ccc(C2=C(NC(=O)c3ccc(OC)cc3-c3cccc(OC)c3)C(=O)c3ccccc3C2=O)cc1 | > 70 µM (inactive) |
| C=CCNC1=C(N2CCN(CC)CC2)C(=O)c2ccccc2C1=O | 4.12 µM |
| O=C(NC1=C(N2CCN(c3ccccc3)CC2)C(=O)c2ccccc2C1=O)c1ccccc1 | 15 µM |
| NC1=C(c2ccccc2)C(=O)c2ccccc2C1=O | 7.61 µM |
| O=C(NC1=C(c2ccccc2)C(=O)c2ccccc2C1=O)c1ccc(Br)cc1 | 12.3 µM |

| Compound | AC50 |
| --- | --- |
| COc1ccc(C2=C(NC(=O)c3ccc(Cl)cc3)C(=O)c3ccccc3C2=O)cc1 | 16.4 µM |
| CC(=O)NC1=C(c2ccccc2)C(=O)c2ccccc2C1=O | 5.51 µM |
| COc1ccc(C2=C(NC(=O)c3cccc(Cl)c3)C(=O)c3ccccc3C2=O)cc1 | 19.9 µM |
| O=C1C(NS(=O)(=O)c2ccccc2)=C(N2CCOCC2)C(=O)c2ccccc21 | 18.5 µM |
| COc1ccc(C2=C(NC(=O)c3ccccc3Cl)C(=O)c3ccccc3C2=O)cc1 | 6.21 µM |
| COc1ccc(C2=C(N)C(=O)c3ccccc3C2=O)cc1 | 25.1 µM |
| CN1CCN(C2=C(NC(=O)c3ccc(Br)cc3)C(=O)c3ccccc3C2=O)CC1 | 0.921 µM |
| O=C1C=C(Nc2ccccc2)C(=O)c2ccccc21 | 4.07 µM |
| COc1ccc(C(=O)NC2=C(c3ccccc3)C(=O)c3ccccc3C2=O)cc1 | 10.9 µM |
| O=C(NC1=C(N2CCSCC2)C(=O)c2ccccc2C1=O)c1ccccc1 | 3.61 µM |
| CCN(CC)CCCNC1=C(N(C)C(C)=O)C(=O)c2ccccc2C1=O | 0.188 µM |
| O=C1C(Nc2ccccc2)=C(N2CCN(c3ccccc3)CC2)C(=O)c2ccccc21 | 8.06 µM |
| O=C(NC1=C(N2CCOCC2)C(=O)c2ccccc2C1=O)c1ccccc1 | 6 µM |
| C=CCNC1=C(N2CCCCC2)C(=O)c2ccccc2C1=O | 0.538 µM |
| CC(=O)NC1=C(c2ccc3c(c2)oc2ccccc23)C(=O)c2ccccc2C1=O | 1.59 µM |
| O=C1C(Nc2ccccc2)=C(N2CCSCC2)C(=O)c2ccccc21 | 7.75 µM |
| O=C1C(NS(=O)(=O)c2cccs2)=C(N2CCCCC2)C(=O)c2ccccc21 | 21.7 µM |
| CCN(CC)CCCCNC1=C(Nc2ccccc2)C(=O)c2ccccc2C1=O | 2.87 µM |
| O=C(NC1=C(c2ccccc2)C(=O)c2ccccc2C1=O)c1ccco1 | 8.11 µM |
| COc1ccc(C2=C(NC(=O)c3ccccc3OC)C(=O)c3ccccc3C2=O)cc1 | 15.7 µM |
| O=C1C(Nc2ccccc2)=C(N2CCCCC2)C(=O)c2ccccc21 | 2.78 µM |
| CCN1CCN(C2=C(NC(=O)c3ccccc3)C(=O)c3ccccc3C2=O)CC1 | 0.582 µM |
| COc1cccc(-c2cc(C(=O)NC3=C(Cl)C(=O)c4ccccc4C3=O)ccc2OC)c1 | 3.3 µM |
| O=C(NC1=C(c2ccc(OC(F)(F)F)cc2)C(=O)c2ccccc2C1=O)c1ccc(Br)cc1 | 20.5 µM |
| CC(=O)NC1=C(c2cccc(Cl)c2)C(=O)c2ccccc2C1=O | 3.93 µM |
